Assay results as given in PMC4508496 (Theranostics, 2015).
“Also recorded” adds a separate entry of the source. Each block holds one molecule with its values, some of them ahead of it. * marks the point of attachment. AMC = Cc1cc(=O)oc2cc(N*)ccc12; Boc = CC(C)(C)OC(=O)*

Assays:
furin [1] = target: T1, furin (Homo sapiens, UniProt P09958); details: 30 °C; ref Bachem; cited from earlier work
[2] = Pharmacokinetic study of 1 in mice after i.v. administration; type: in vivo; details: i.v. about 3.0 mCi/kg, n = 5
Summary of the method: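 Mice received the 18F radiotracer intravenously at about 3.0 mCi/kg. Mean plasma concentration–time profiles were fitted to a two-compartment model, from which t1/2, AUC0-t, CLtot, Vd and Cmax were derived.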

MDA-MB-468 cells [3] = assay: Cellular efflux titration; type: cell-based, human; details: 120 min efflux
Summary of the method: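 MDA-MB-468 cells (1 million per well) were loaded for 1 h at 37 °C with 4 μCi of the 18F probe plus 0, 5, 25 or 50 μM of its non-radioactive analogue. Medium was then refreshed, marking efflux time 0. At 5–120 min the medium was exchanged and the removed medium was γ-counted. Cells were harvested and counted at 120 min to back-calculate total radioactivity at time 0.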

MDA-MB-468 tumor = assay: MicroPET tumor uptake in MDA-MB-468 tumor-bearing nude mice; type: in vivo; details: for tumor uptake of 1: PET, n = 4
Summary of the method: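 Female BALB/c nude mice (4–8 weeks) received subcutaneous foreleg xenografts of 4 × 10^7 MDA-MB-468 cells in PBS, grown 4–6 weeks. Under isoflurane, mice were randomised to tail-vein dosing: 85 µCi of the 18F probe alone, or the probe plus 20 µmol/kg of its non-radioactive analogue. Ten-minute static PET scans were taken at 10 min to 6 h, reconstructed by 3D OSEM without attenuation or scatter correction. Decay-corrected ROI values were converted assuming 1 g/mL tissue density and divided by administered activity to give %ID/g.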

MDA-MB-468 cells [4] = assay: Cell uptake of 1; type: cell-based, human; details: 30 min; 600,000 MDA-MB-468 cells, 1 µCi of 1; γ-counter
Summary of the method: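 MDA-MB-468 cells (600,000 per well) were seeded for 6 h. Medium was then replaced with fresh medium carrying 1 µCi of the 18F-labelled probe per well. Cells and medium were harvested at 5, 10, 20, 30, 60 and 90 min, and radioactivity was counted on a γ-counter.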

furin [5] = target: T1, furin; assay: Michaelis-Menten kinetics of furin cleavage; type: biochemical
MDA-MB-468 cells [6] = assay: Cell permeability of 1-Cold by fluorescence cell imaging; type: cell-based, human; details: 100 µM, 37 °C, 0.5 h, fluorescence microscopy
Summary of the method: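 MDA-MB-468 breast adenocarcinoma cells were grown in DMEM with 10% FBS at 37 °C under 5% CO2. Cells (3 × 10^6) were exposed to the test compound (100 µM, 37 °C, 0.5 h) and washed three times with PBS. They were then imaged live on an inverted fluorescence microscope in the DAPI channel, with DIC overlay. The probe emits at 450 nm after intracellular furin-driven condensation.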

MDA-MB-468 cells [7] = assay: MTT assay; type: cell-based, human; details: for cells survived (MTT): MDA-MB-468
Summary of the method: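 MDA-MB-468 cells in log phase were seeded at 3 × 10^3 per well and settled 12 h (37 °C, 5% CO2). They were then exposed to the test compound at 25, 50 or 100 µM in medium for 3, 6 or 12 h. MTT (5 mg/mL stock in PBS, pH 7.4) was added for 4 h, and formazan was dissolved in 10% SDS/PBS. Absorbance was read at 570/680 nm. Viability (%) = mean treated absorbance / mean control absorbance × 100.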

furin [8] = target: T1, furin; assay: Time course HPLC analysis of furin-controlled condensation; type: biochemical; details: 100 µM, 1 nmol/U of furin, 37 °C
Summary of the method: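 The non-radioactive analogue (100 µM) was incubated with furin (1 nmol/U) at 37 °C. Mixtures were analysed by HPLC eluted with CH3CN and water, each containing 0.1% TFA, against the untreated compound in water.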

[9] = Nanoparticle characterisation after furin incubation; type: physicochemical; details: 100 μM, furin 1 nmol/U, pH 7.4, 37 °C, 4 h vs before incubation
Summary of the method: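 The non-radioactive analogue (100 µM) was incubated with furin (1 nmol/U) for 4 h at 37 °C. UV-vis spectra were recorded at room temperature. For TEM (200 kV), carbon-coated copper grids were dipped in the suspension, plunged into liquid nitrogen and freeze-dried. SEM was run on the same mixture. One furin unit releases 1 pmol MCA from Boc-RVRR-MCA per minute at 30 °C.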

T1 sequence (P09958 108-595 limits assumed): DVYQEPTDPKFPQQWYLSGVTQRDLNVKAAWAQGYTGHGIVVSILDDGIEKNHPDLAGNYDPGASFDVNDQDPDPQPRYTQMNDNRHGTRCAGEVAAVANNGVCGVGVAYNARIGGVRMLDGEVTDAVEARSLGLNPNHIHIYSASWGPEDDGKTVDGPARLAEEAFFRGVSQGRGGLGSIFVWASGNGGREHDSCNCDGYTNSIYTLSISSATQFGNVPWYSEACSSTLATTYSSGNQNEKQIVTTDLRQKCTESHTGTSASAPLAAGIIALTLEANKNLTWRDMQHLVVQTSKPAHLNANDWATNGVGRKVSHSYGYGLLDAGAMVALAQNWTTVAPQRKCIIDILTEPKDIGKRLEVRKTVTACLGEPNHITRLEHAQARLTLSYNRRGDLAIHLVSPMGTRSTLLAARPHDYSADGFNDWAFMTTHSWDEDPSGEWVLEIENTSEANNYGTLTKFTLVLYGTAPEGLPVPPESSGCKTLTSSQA

Molecule: Boc-RVRR-{AMC} [Boc-RVRR-AMC]
- speed of furin cleavage of commercial substrate (furin [1]): 1 pmol/U per min

- Cmax [2]: 7.471 mCi L^-1
- mean AUC0-t [2]: 452.2 min mCi L^-1
- initial radioactivity retained after cell efflux (MDA-MB-468 cells [3]; 4 μCi of 1 alone, 1 h pre-incubation 37 °C, 1 million cells): 13.1 ± 1.2%
- initial radioactivity retained after cell efflux (MDA-MB-468 cells [3]; 4 μCi of 1 co-incubated with 5 μM 1-Cold): 20.3 ± 4.2%
- initial radioactivity retained after cell efflux (MDA-MB-468 cells [3]; 4 μCi of 1 co-incubated with 25 μM 1-Cold): 28.5 ± 1.4%
- initial radioactivity retained after cell efflux (MDA-MB-468 cells [3]; 4 μCi of 1 co-incubated with 50 μM 1-Cold): 32.1 ± 0.9%
- tumor uptake ratio (Co-injected/1 alone) (MDA-MB-468 tumor; 10 min p.i.): 2.5
- tumor uptake of 1 (MDA-MB-468 tumor; 10 min p.i., 85 µCi 1 alone): 1.02 ± 0.19 % ID/g
- tumor uptake of 1 (MDA-MB-468 tumor; 10 min p.i., co-injected 85 µCi 1 + 20 µmol/kg 1-Cold): 2.52 ± 0.95 % ID/g
- tumor uptake ratio (Co-injected/1 alone) (MDA-MB-468 tumor; 30 min p.i.): 3.6
- tumor uptake of 1 (MDA-MB-468 tumor; 30 min p.i., 85 µCi 1 alone): 1.12 ± 0.08 % ID/g
- tumor uptake of 1 (MDA-MB-468 tumor; 30 min p.i., co-injected 85 µCi 1 + 20 µmol/kg 1-Cold): 4.08 ± 0.48 % ID/g
- tumor uptake ratio (Co-injected/1 alone) (MDA-MB-468 tumor; 60 min p.i.): 6.4
- tumor uptake of 1 (MDA-MB-468 tumor; 60 min p.i., 85 µCi 1 alone): 0.52 ± 0.18 % ID/g
- tumor uptake of 1 (MDA-MB-468 tumor; 60 min p.i., co-injected 85 µCi 1 + 20 µmol/kg 1-Cold): 3.31 ± 1.22 % ID/g
- tumor uptake ratio (Co-injected/1 alone) (MDA-MB-468 tumor; 120 min p.i.): 7.9
- tumor uptake of 1 (MDA-MB-468 tumor; 120 min p.i., co-injected 85 µCi 1 + 20 µmol/kg 1-Cold): 2.27 ± 1.86 % ID/g
- tumor uptake of 1 (MDA-MB-468 tumor; 240 min p.i., 85 µCi 1 alone): 0.19 ± 0.03 % ID/g
- tumor uptake of 1 (MDA-MB-468 tumor; 240 min p.i., co-injected 85 µCi 1 + 20 µmol/kg 1-Cold): 1.55 ± 1.75 % ID/g
- tumor uptake ratio (Co-injected/1 alone) (MDA-MB-468 tumor; 360 min p.i.): 6.5
- tumor uptake of 1 (MDA-MB-468 tumor; 360 min p.i., 85 µCi 1 alone): 0.19 ± 0.05 % ID/g
- tumor uptake of 1 (MDA-MB-468 tumor; 360 min p.i., co-injected 85 µCi 1 + 20 µmol/kg 1-Cold): 1.28 ± 1.07 % ID/g
- cellular uptake (plateau) (MDA-MB-468 cells [4]): 20.4 % of total radioactivity
Molecule: Acetyl-Arg-Val-Arg-Arg-Cys(StBu)-Lys(^18F-FB)-CBT [compound 1]

Molecule: CC(=O)N[C@@H](CCCNC(=N)N)C(=O)N[C@H](C(=O)N[C@@H](CCCNC(=N)N)C(=O)N[C@@H](CCCNC(=N)N)C(=O)N[C@@H](CSSC(C)(C)C)C(=O)N[C@@H](CCCCNC(=O)c1ccc(F)cc1)C(=O)Nc1ccc2nc(C#N)sc2c1)C(C)C [1-Cold]
- Kcat of furin relative to Boc-RVRR-AMC (furin [5]; calculated, Figure S10): 35 times
- Kcat/KM of furin relative to Boc-RVRR-AMC (furin [5]; calculated, Figure S10): 15 times
- binding affinity to furin, fold lower than that of Boc-RVRR-AMC (furin [5]; from KM values): 2.4 fold
- cell permeability (intracellular fluorescence) (MDA-MB-468 cells [6]): good cell permeability
- cells survived (MTT) (MDA-MB-468 cells [7]; 25 µM, 3 h): 110%
- cells survived (MTT) (MDA-MB-468 cells [7]; 25 µM, 12 h): 98%
- cells survived (MTT) (MDA-MB-468 cells [7]; 50 µM, 3 h): 103%
- cells survived (MTT) (MDA-MB-468 cells [7]; 50 µM, 12 h): 105%
- cells survived (MTT) (MDA-MB-468 cells [7]; 100 µM, 3 h): 87%
- cells survived (MTT) (MDA-MB-468 cells [7]; 100 µM, 12 h): 68%
- cytotoxicity to MDA-MB-468 cells (MTT), in words (MDA-MB-468 cells [7]; up to 12 h (abstract: 50 µM)): did not impose cytotoxicity; also recorded: nontoxic
- time in which furin-controlled condensation was accomplished (furin [8]): ≤ 2 h
- UV-vis absorption at 500-700 nm (light scattering, aggregation) [9]: obvious increase of absorption
